Numbered stars: 1 amine (or outer) side, 2 acyl side, 3 side chain; on linkers, the order of the positions; unused ones are H or OH. Bridge positions count the residues as written; N and C are the ends. Square brackets hold non-standard residues; d marks the D form. Peptide text beside a SMILES is read from it. I, II: the chains in the order shown. * marks the point of attachment. ξ: configuration not given here. Naphthalene(2,7-(OC3H6CO)2) = O=C(CCCOc1ccc2ccc(OCCCC(=O)[*:2])cc2c1)[*:1]; X1 = COC(=O)CCCOc1ccc2ccc(OCCCC(=O)*)cc2c1; Thr(3ξ) = CC(O)[C@H](N)C(=O)O
These compounds were tested against T1, Human immunodeficiency virus type 1 protease (Human immunodeficiency virus 1, UniProt Q72874) (assay: The compound was tested for HIV-1 protease inhibitory activity against plasmid pET9c-PR expressing HIV-1 protease.).

Question: For COC(=O)[C@H](Cc1ccccc1)NC(=O)[C@H](CC(N)=O)NC(=O)[C@H](CC(C)C)NC(=O)[C@@H](NC(=O)CCCOc1ccc2ccc(OCCCC(=O)N[C@H](C(=O)N[C@@H](CC(C)C)C(=O)N[C@@H](CC(N)=O)C(=O)N[C@@H](Cc3ccccc3)C(=O)OC)C(C)O)cc2c1)C(C)O (stereo not given in full) (I: [Thr(3ξ)]LNF-OMe / II: [Thr(3ξ)]LNF-OMe; linker I:N-II:N via Naphthalene(2,7-(OC3H6CO)2)), which IC50 is on record?
Answer: 4.4 µM

Question: With COC(=O)[C@@H](NC(=O)[C@H](CC(C)C)NC(=O)[C@@H](NC(=O)CCCOc1cccc(OCCCC(=O)N[C@H](C(=O)N[C@@H](CC(C)C)C(=O)N[C@H](C(=O)OC)C(C)C)C(C)C)n1)C(C)C)C(C)C as the compound, how does the IC50 read?
Answer: 3 µM

Question: How did the IC50 turn out when COC(=O)[C@@H](NC(=O)[C@H](CC(C)C)NC(=O)[C@@H](NC(=O)CCCOc1ccc2ccc(OCCCC(=O)N[C@H](C(=O)N[C@@H](CC(C)C)C(=O)N[C@H](C(=O)OC)C(C)C)C(C)C)cc2c1)C(C)C)C(C)C was run?
Answer: 2 µM

Question: How did the IC50 turn out when COC(=O)CCCOc1ccc2ccc(OCCCC(=O)N[C@H](C(=O)N[C@@H](CC(C)C)C(=O)N[C@H](C(=O)N[C@H](C(=O)OC)C(C)C)C(C)C)C(C)O)cc2c1 (stereo not given in full) (X1-[Thr(3ξ)]LVV-OMe) was run?
Answer: 10 µM

Question: With COC(=O)[C@H](CC(C)C)NC(=O)[C@H](CC(C)C)NC(=O)CNC(=O)CCCOc1cccc(OCCCC(=O)NCC(=O)N[C@@H](CC(C)C)C(=O)N[C@@H](CC(C)C)C(=O)OC)n1 as the compound, how does the IC50 read?
Answer: 16 µM

Question: With COC(=O)[C@H](Cc1ccccc1)NC(=O)[C@H](CC(N)=O)NC(=O)[C@H](CC(C)C)NC(=O)[C@@H](NC(=O)CCCOc1cccc(OCCCC(=O)N[C@H](C(=O)N[C@@H](CC(C)C)C(=O)N[C@@H](CC(N)=O)C(=O)N[C@@H](Cc2ccccc2)C(=O)OC)C(C)O)n1)C(C)O (stereo not given in full) as the compound, how does the IC50 read?
Answer: 10 µM

Question: CC(C)C[C@H](NC(=O)[C@@H](NC(=O)CCCOc1ccc2ccc(OCCCC(=O)N[C@H](C(=O)N[C@@H](CC(C)C)C(=O)N[C@H](C(=O)O)C(C)C)C(C)O)cc2c1)C(C)O)C(=O)N[C@H](C(=O)O)C(C)C (stereo not given in full) was tested. Which IC50 did it give?
Answer: 10 µM

Question: Which IC50 does the source give for CC(C)C[C@H](NC(=O)[C@@H](NC(=O)CCCOc1cccc(OCCCC(=O)N[C@H](C(=O)N[C@@H](CC(C)C)C(=O)N[C@H](C(=O)O)C(C)C)C(C)O)n1)C(C)O)C(=O)N[C@H](C(=O)O)C(C)C (stereo not given in full) here?
Answer: 34 µM

Question: How did the IC50 turn out when CC[C@@H](C)[C@H](NC(=O)[C@@H](NC(=O)CCCOc1cccc(OCCCC(=O)N[C@H](C(=O)N[C@H](C(=O)N[C@H](C(=O)OC)C(C)C)[C@H](C)CC)C(C)O)n1)C(C)O)C(=O)N[C@H](C(=O)OC)C(C)C (stereo not given in full) was run?
Answer: 4.2 µM

Each compound was assayed against T1, Human immunodeficiency virus type 1 protease (assay: Inhibition of plasmid pET9c-PR expressing HIV-1 protease (No inhibition)).

Question: How did the IC50 turn out when COC(=O)CCCOc1ccc2ccc(OCCCC(=O)N[C@H](C(=O)N[C@@H](CC(C)C)C(=O)N[C@@H](Cc3ccc(O)cc3)C(=O)OC)C(C)O)cc2c1 (stereo not given in full) was run?
Answer: Not Active

Question: CC[C@H](C)[C@H](NC(=O)[C@H](CCC(N)=O)NC(=O)CCCOc1ccc2ccc(OCCCC(=O)N[C@@H](CCC(N)=O)C(=O)N[C@H](C(=O)N[C@H](C(=O)N[C@@H](CC(C)C)C(=O)OC)C(C)O)[C@@H](C)CC)cc2c1)C(=O)N[C@H](C(=O)N[C@@H](CC(C)C)C(=O)OC)C(C)O (stereo partly drawn) (I: QI[Thr(3ξ)]L-OMe / II: QI[Thr(3ξ)]L-OMe; linker I:N-II:N via Naphthalene(2,7-(OC3H6CO)2)) was tested. Which IC50 did it give?
Answer: Not Active

Question: For CC(C)C[C@H](NC(=O)[C@@H](NC(=O)CCCOc1cccc(OCCCC(=O)N[C@H](C(=O)N[C@@H](CC(C)C)C(=O)N[C@H](C(=O)O)C(C)C)C(C)O)c1)C(C)O)C(=O)N[C@H](C(=O)O)C(C)C (stereo not given in full), which IC50 is on record?
Answer: Not Active

Question: With COC(=O)[C@@H](NC(=O)[C@H](CC(C)C)NC(=O)[C@@H](NC(=O)CCCOc1ccc2ccc(OCCCC(=O)N[C@H](C(=O)N[C@@H](CC(C)C)C(=O)N[C@H](C(=O)OC)C(C)C)C(C)O)cc2c1)C(C)O)C(C)C (stereo not given in full) as the compound, how does the IC50 read?
Answer: Not Active

Question: CC[C@@H](C)[C@H](NC(=O)[C@H](CCC(N)=O)NC(=O)CCCOc1cccc(OCCCC(=O)N[C@@H](CCC(N)=O)C(=O)N[C@H](C(=O)OC)[C@H](C)CC)c1)C(=O)OC was tested. Which IC50 did it give?
Answer: Not Active

Question: How did the IC50 turn out when COC(=O)[C@H](Cc1ccc(O)cc1)NC(=O)[C@H](CC(C)C)NC(=O)[C@@H](NC(=O)CCCOc1ccc2ccc(OCCCC(=O)N[C@H](C(=O)N[C@@H](CC(C)C)C(=O)N[C@@H](Cc3ccc(O)cc3)C(=O)OC)C(C)O)cc2c1)C(C)O (stereo not given in full) was run?
Answer: Not Active

Question: For COC(=O)CCCOc1ccc2ccc(OCCCC(=O)N[C@H](C(=O)N[C@@H](CC(C)C)C(=O)N[C@H](C(=O)OC)C(C)C)C(C)C)cc2c1, which IC50 is on record?
Answer: Not Active

Question: Which IC50 does the source give for CC[C@H](C)[C@H](NC(=O)[C@H](CCC(N)=O)NC(=O)CCCOc1ccc2ccc(OCCCC(=O)OC)cc2c1)C(=O)N[C@H](C(=O)N[C@@H](CC(C)C)C(=O)OC)C(C)O (stereo partly drawn) (X1-QI[Thr(3ξ)]L-OMe) here?
Answer: Not Active

Question: COC(=O)[C@@H](NC(=O)[C@@H](NC(=O)[C@H](CC(C)C)NC(=O)[C@@H](NC(=O)CCCOc1ccc2ccc(OCCCC(=O)N[C@H](C(=O)N[C@@H](CC(C)C)C(=O)N[C@H](C(=O)N[C@H](C(=O)OC)C(C)C)C(C)C)[C@@H](C)O)cc2c1)[C@@H](C)O)C(C)C)C(C)C (I: TLVV-OMe / II: TLVV-OMe; linker I:N-II:N via Naphthalene(2,7-(OC3H6CO)2)) was tested. Which IC50 did it give?
Answer: Not Active

Question: With CC[C@H](C)[C@H](NC(=O)[C@H](CCC(N)=O)NC(=O)CCCOc1cccc(OCCCC(=O)N[C@@H](CCC(N)=O)C(=O)N[C@H](C(=O)N[C@H](C(=O)N[C@@H](CC(C)C)C(=O)OC)C(C)O)[C@@H](C)CC)n1)C(=O)N[C@H](C(=O)N[C@@H](CC(C)C)C(=O)OC)C(C)O (stereo not given in full) as the compound, how does the IC50 read?
Answer: Not Active

Question: With CC[C@@H](C)[C@H](NC(=O)[C@H](CCC(N)=O)NC(=O)CCCOc1ccc2ccc(OCCCC(=O)N[C@@H](CCC(N)=O)C(=O)N[C@H](C(=O)OC)[C@H](C)CC)cc2c1)C(=O)OC as the compound, how does the IC50 read?
Answer: Not Active

Question: For CC(C)C[C@H](NC(=O)[C@@H](NC(=O)CCCOc1ccc2ccc(OCCCC(=O)N[C@H](C(=O)N[C@@H](CC(C)C)C(=O)N[C@H](C(=O)OCc3ccccc3)C(C)C)C(C)O)cc2c1)C(C)O)C(=O)N[C@H](C(=O)OCc1ccccc1)C(C)C (stereo not given in full), which IC50 is on record?
Answer: Not Active

Question: With COC(=O)[C@@H](NC(=O)[C@H](CC(C)C)NC(=O)[C@@H](NC(=O)CCCOc1cccc(OCCCC(=O)N[C@H](C(=O)N[C@@H](CC(C)C)C(=O)N[C@H](C(=O)OC)C(C)C)C(C)C)c1)C(C)C)C(C)C as the compound, how does the IC50 read?
Answer: Not Active

Question: COC(=O)[C@@H](NC(=O)[C@@H](NC(=O)CCCOc1cccc(OCCCC(=O)N[C@H](C(=O)N[C@H](C(=O)OC)C(C)C)C(C)O)n1)C(C)O)C(C)C (stereo not given in full) was tested. Which IC50 did it give?
Answer: Not Active

Each compound was assayed against Human immunodeficiency virus type 1 protease (Human immunodeficiency virus 1) (UniProt Q72874) (assay: The compound was tested for HIV-1 protease inhibitory activity against plasmid pET9c-PR expressing HIV-1 protease. activity is expressed as Kid value.).
Summary of the method: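 Dissociative (antidimer) inhibition was analysed by the Zhang kinetic method. Fluorogenic substrate was held at 5.2 μM ([S]0 ≪ Km, Km = 103 μM), with at least five HIV-1 protease (pET9c-PR) levels (2.37–11.8 nM) at several inhibitor concentrations. Runs were at pH 4.7 acetate buffer, 30 °C, fluorescence 340/490 nm. Kid was taken from regression fits of [E]0/√vi versus √vi.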

Question: Which Kid does the source give for COC(=O)[C@H](Cc1ccccc1)NC(=O)[C@H](CC(N)=O)NC(=O)[C@H](CC(C)C)NC(=O)[C@@H](NC(=O)CCCOc1ccc2ccc(OCCCC(=O)N[C@H](C(=O)N[C@@H](CC(C)C)C(=O)N[C@@H](CC(N)=O)C(=O)N[C@@H](Cc3ccccc3)C(=O)OC)C(C)O)cc2c1)C(C)O (stereo not given in full) (I: [Thr(3ξ)]LNF-OMe / II: [Thr(3ξ)]LNF-OMe; linker I:N-II:N via Naphthalene(2,7-(OC3H6CO)2)) here?
Answer: 1 µM

Question: For COC(=O)[C@@H](NC(=O)[C@H](CC(C)C)NC(=O)[C@@H](NC(=O)CCCOc1ccc2ccc(OCCCC(=O)N[C@H](C(=O)N[C@@H](CC(C)C)C(=O)N[C@H](C(=O)OC)C(C)C)C(C)C)cc2c1)C(C)C)C(C)C, which Kid is on record?
Answer: 0.56 µM

Question: With COC(=O)[C@H](CC(C)C)NC(=O)[C@H](CC(C)C)NC(=O)CNC(=O)CCCOc1cccc(OCCCC(=O)NCC(=O)N[C@@H](CC(C)C)C(=O)N[C@@H](CC(C)C)C(=O)OC)n1 as the compound, how does the Kid read?
Answer: 4.5 µM

Question: For CC[C@@H](C)[C@H](NC(=O)[C@@H](NC(=O)CCCOc1cccc(OCCCC(=O)N[C@H](C(=O)N[C@H](C(=O)N[C@H](C(=O)OC)C(C)C)[C@H](C)CC)C(C)O)n1)C(C)O)C(=O)N[C@H](C(=O)OC)C(C)C (stereo not given in full), which Kid is on record?
Answer: 1.4 µM

These compounds were tested against Human immunodeficiency virus type 1 protease (Human immunodeficiency virus 1) (UniProt Q72874) (assay: The compound was tested for HIV-1 protease inhibitory activity against plasmid pET9c-PR expressing HIV-1 protease at 4.5 uM).
Summary of the method: (§1)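 Recombinant HIV-1 protease (expressed from pET9c-PR), 7.5 nM final, prediluted in buffer with 1 mg/mL BSA. Inhibitor was mixed with fluorogenic substrate (5.2 μM final) and the reaction started with enzyme. Fluorescence rise at 490 nm (excitation 340 nm) was followed for 5 min at 30 °C.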

Question: Which inhibition does the source give for COC(=O)CCCOc1ccc2ccc(OCCCC(=O)N[C@H](C(=O)N[C@@H](CC(C)C)C(=O)N[C@H](C(=O)OC)C(C)C)C(C)O)cc2c1 (stereo not given in full) here?
Answer: 30%

What follows are compounds tested against Human immunodeficiency virus type 1 protease (Human immunodeficiency virus 1) (UniProt Q72874) (assay: The compound was tested for HIV-1 protease inhibitory activity against plasmid pET9c-PR expressing HIV-1 protease at 6.7 uM).
Summary of the method: as §1

Question: Which inhibition does the source give for COC(=O)[C@@H](NC(=O)[C@H](CC(C)C)NC(=O)[C@@H](NC(=O)CCCOc1cccc(OCCCC(=O)N[C@H](C(=O)N[C@@H](CC(C)C)C(=O)N[C@H](C(=O)OC)C(C)C)C(C)O)n1)C(C)O)C(C)C (stereo not given in full) here?
Answer: 30%

Each compound was assayed against Human immunodeficiency virus type 1 protease (Human immunodeficiency virus 1) (UniProt Q72874) (assay: The compound was tested for HIV-1 protease inhibitory activity against plasmid pET9c-PR expressing HIV-1 protease at 7 uM).
Summary of the method: as §1

Question: With COC(=O)CCCOc1ccc2ccc(OCCCC(=O)N[C@H](C(=O)N[C@@H](CC(C)C)C(=O)N[C@@H](CC(N)=O)C(=O)N[C@@H](Cc3ccccc3)C(=O)OC)C(C)O)cc2c1 (stereo not given in full) (X1-[Thr(3ξ)]LNF-OMe) as the compound, how does the inhibition read?
Answer: 30%
